In test [1] the target is Angiotensin II receptor (Rattus norvegicus) (UniProt P29089+P25095+P35351). In words: In vivo inhibitory activity against angiotensin II induced pressor response in anesthetized normotensive rats. It is filed as functional, organism-based. The method, boiled down: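 Male Wistar-Imamichi rats (300–400 g) under inactin (100 mg/kg ip), with femoral arterial and venous cannulae. AII 50 ng/kg iv every 10 min until responses were constant. Compound in DMSO was then given iv and AII re-injected 2 min later.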

The target of test [2] is T1, Type-1 angiotensin II receptor (Bos taurus, UniProt P25104).
T1 sequence (P25104 whole entry): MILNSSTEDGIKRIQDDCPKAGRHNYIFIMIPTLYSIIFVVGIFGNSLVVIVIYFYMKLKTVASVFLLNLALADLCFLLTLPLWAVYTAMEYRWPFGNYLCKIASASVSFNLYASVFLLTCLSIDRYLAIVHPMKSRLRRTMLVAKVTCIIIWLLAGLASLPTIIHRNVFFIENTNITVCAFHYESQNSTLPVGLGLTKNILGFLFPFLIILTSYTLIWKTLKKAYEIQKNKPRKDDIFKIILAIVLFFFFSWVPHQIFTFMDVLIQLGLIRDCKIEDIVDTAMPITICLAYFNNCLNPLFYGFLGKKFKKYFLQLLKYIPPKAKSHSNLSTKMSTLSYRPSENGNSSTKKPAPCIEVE
In words: In vitro for inhibition of [125I]-angiotensin II (0.1 nM) binding to angiotensin II receptor type 1 in membrane fractions of bovine adrenal cortex. It is filed as tissue-based.

The test system of test [3] is Rattus norvegicus. Briefly: Inhibitory activity against AII-Induced Pressor response at 1 mg/kg at 3 hour. It is filed as functional. The settings on record: Rattus norvegicus, 3 h. The method, boiled down: (§1)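 Male Wistar-Imamichi rats (300–400 g) cannulated under pentobarbital (50 mg/kg ip), fasted 24 h, tested conscious the next day. AII 50 ng/kg iv was repeated until constant, then compound in 50% aqueous DMF given orally. AII was repeated over 8 h, and mean blood pressure response inhibition (%) was recorded at 1, 3, 6 h. n = 3–5.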

Test [4] deals with Rattus norvegicus. Briefly: Inhibitory activity against AII-Induced Pressor response at 1 mg/kg at 6 hour. Format: functional. The conditions noted are these: Rattus norvegicus, 6 h, dose 1 mg/kg. The method, boiled down: as §1
The subject of test [5] is Rattus norvegicus. In words: Inhibitory activity against AII-Induced Pressor response at 1 mg/kg at 1 hr. It is filed as functional. In outline: as §1
The subject of test [6] is Rattus norvegicus. In words: Inhibitory activity against AII-Induced Pressor response at 1 mg/Kg at 1 hr. Format: functional. The method, boiled down:
as §1

Test [7] concerns Rattus norvegicus. Briefly: Inhibitory activity against AII-Induced Pressor response at 1 mg/Kg at 6 hour. Format: functional. In outline: as §1
Test [8] concerns Rattus norvegicus. Briefly: Inhibitory activity against AII-Induced Pressor response at 1 mg/Kg at 3 hour. Format: functional. In outline:
as §1

The test system of test [9] is Rattus norvegicus. In words: Inhibitory activity against AII-Induced Pressor response at 10 mg/Kg at 6 hour. It is filed as functional. The method, boiled down: as §1
Test [10] has as its system Rattus norvegicus. In words: Inhibitory activity against AII-Induced Pressor response at 10 mg/Kg at 3 hour. Format: functional. The method, boiled down:
as §1

Test [11] relates to Rattus norvegicus. Briefly: Inhibitory activity against AII-Induced Pressor response at 10 mg/Kg at 1 hr. Format: functional. In outline:
as §1

Test [12] concerns Rattus norvegicus. In words: Inhibitory activity against AII-Induced Pressor response at 3 mg/Kg at 1 hr. Format: functional. In outline: as §1
Test [13] deals with Rattus norvegicus. In words: Inhibitory activity against AII-Induced Pressor response at 3 mg/Kg at 6 hour. Format: functional. In outline:
as §1

In test [14] the test system is Rattus norvegicus. In words: Inhibitory activity against AII-Induced Pressor response at 3 mg/Kg at 3 hour. Format: functional. The method, boiled down: as §1

In the case of `CCCCc1nc(C(C)(C)O)c(C(=O)O)n1Cc1ccc(-c2ccccc2C(=O)O)cc1`, the ID50 in test [1] came out at 0.066 mg/kg. For the same molecule, the IC50 in [2] came to 30 nM. Regarding `C=C(C)c1nc(CCC)n(Cc2ccc(-c3ccccc3-c3nn[nH]n3)cc2)c1C(=O)O`, the ID50 in test [1] amounted to 0.012 mg/kg.

In test [1], `CCCc1nc(C(O)(CC)CC)c(C(=O)O)n1Cc1ccc(-c2ccccc2C(=O)O)cc1` had an ID50 of 0.11 mg/kg. Moreover, the IC50 in [2] was found to be 110 nM. On to `CCCCc1nc(Cl)c(C(=O)O)n1Cc1ccc(-c2ccccc2C(=O)O)cc1`, for which, in [1], the ID50 is 0.21 mg/kg.

`CCCc1nc(C(=O)O)c(CO)n1Cc1ccc(-c2ccccc2C(=O)O)cc1` gave an ID50 in test [1] of 8.8 mg/kg. The molecule `CCCc1nc(C)c(C(=O)O)n1Cc1ccc(-c2ccccc2C(=O)O)cc1` registered an ID50 in test [1] of 0.096 mg/kg. Further, the IC50 in test [2] worked out at 110 nM. For `CCCc1nc(CO)c(C(=O)O)n1Cc1ccc(-c2ccccc2-c2nnn[nH]2)cc1`, the IC50 in test [2] worked out at 6.9 nM. As to `CCCc1nc(C(=O)O)cn1Cc1ccc(-c2ccccc2-c2nn[nH]n2)cc1`, in test [1], the ID50 came to 2.4 mg/kg. `CCCc1nc(C(C)C)c(C(=O)O)n1Cc1ccc(-c2ccccc2-c2nn[nH]n2)cc1` displayed an ID50 in [1] of 0.014 mg/kg. In the case of `CCCCc1nc(C(C)(C)O)c(C(=O)O)n1Cc1ccc(-c2ccccc2-c2nnn[nH]2)cc1`, in test [2], the IC50 was 9.5 nM. Turning to `CCCc1nc(C(C)(C)O)c(C(=O)OC2OC(=O)c3ccccc32)n1Cc1ccc(-c2ccccc2C(=O)O)cc1` (centres undefined), the inhibition in vivo at 1 mg/kg worked out at 77% in test [3], 74% in test [4] and 73% in [5]. Turning to `CCCc1nc(CC)c(C(=O)O)n1Cc1ccc(-c2ccccc2-c2nn[nH]n2)cc1`, the ID50 in test [1] stood at 0.019 mg/kg. Turning to `CCCc1ncc(C(=O)O)n1Cc1ccc(-c2ccccc2-c2nn[nH]n2)cc1`, the ID50 in [1] came out at 0.018 mg/kg. Further, the IC50 in test [2] came to 9.1 nM. As for `CCc1nc(C(C)(C)O)c(C(=O)O)n1Cc1ccc(-c2ccccc2C(=O)O)cc1`, the ID50 in [1] is 0.3 mg/kg. Also, the IC50 in test [2] was found to be 37 nM. Turning to `CCCc1nc(C(=O)O)c(CO)n1Cc1ccc(-c2ccccc2-c2nn[nH]n2)cc1`, the ID50 in test [1] came out at 1.7 mg/kg. The IC50 in test [2] was 4600 nM.

Molecule `C=C(C)c1nc(CCC)n(Cc2ccc(-c3ccccc3-c3nnn[nH]3)cc2)c1C(=O)O` registered an IC50 in test [2] of 50 nM. In the case of `CCCc1nc(CC)c(C(=O)O)n1Cc1ccc(-c2ccccc2C(=O)O)cc1`, in test [1], the ID50 is 0.27 mg/kg. The IC50 in test [2] came out at 100 nM.

As for `CCCc1nc(C(=O)O)cn1Cc1ccc(-c2ccccc2C(=O)O)cc1`, in test [1], the ID50 came out at 8.2 mg/kg. In test [2], this molecule had an IC50 of 45000 nM.

Consider `CCCc1nc(C(C)(C)O)c(C(=O)OCC)n1Cc1ccc(-c2ccccc2-c2nn[nH]n2)cc1`, for which the values for the inhibition in vivo at 1 mg/kg in [6], in [7] and in test [8] were 70%, 76% and 72%, respectively. The molecule further registered an ID50 in test [1] of 0.32 mg/kg. In test [1], `CCCc1nc(C(=O)O)c(C(=O)O)n1Cc1ccc(-c2ccccc2C(=O)O)cc1` had an ID50 of 0.67 mg/kg. Regarding `CCCc1nc(C(C)(C)O)c(C(=O)OCC)n1Cc1ccc(-c2ccccc2-c2nnn[nH]2)cc1`, the IC50 in [2] came out at 200 nM. The molecule `CCCc1nc(CO)c(CO)n1Cc1ccc(-c2ccccc2C(=O)O)cc1` yielded an ID50 in test [1] of 2.1 mg/kg. `CCCc1nc(CO)c(C(=O)OCC)n1Cc1ccc(-c2ccccc2C(=O)O)cc1` came in with an ID50 in test [1] of 1.5 mg/kg.

On to `CCCc1nc(C(C)(C)O)c(C(=O)O)n1Cc1ccc(-c2ccccc2C(=O)O)cc1`, for which the inhibition in vivo at 10 mg/kg is 56% in test [9], 70% in [10] and 88% in [11]. Further, in test [1], the ID50 was determined as 0.056 mg/kg. In addition, the results for the inhibition in vivo at 3 mg/kg in test [12], in test [13] and in [14] were 78%, 48% and 67%, respectively. Also, the inhibition in vivo at 1 mg/kg was 42% in [3], 12% in [4] and 50% in test [5]. In [2], this molecule gave an IC50 of 28 nM.

As for `CCCc1nc(C(C)(C)O)c(C(=O)OCOC(=O)OC(C)C)n1Cc1ccc(-c2ccccc2C(=O)O)cc1`, the inhibition in vivo at 1 mg/kg in test [3], in test [4] and in test [5] was 71% each time.

As for `CCCCc1nc(C(C)(C)O)c(C(=O)O)n1Cc1ccc(-c2ccccc2-c2nn[nH]n2)cc1`, the ID50 in test [1] turned out to be 0.017 mg/kg. In test [1], `CCCc1nc(C(C)O)c(C(=O)O)n1Cc1ccc(-c2ccccc2C(=O)O)cc1` (centres undefined) came in with an ID50 of 0.062 mg/kg. Further, in [2], the IC50 was determined as 28 nM. `CCc1nc(C(C)(C)O)c(C(=O)O)n1Cc1ccc(-c2ccccc2-c2nn[nH]n2)cc1` yielded an ID50 in test [1] of 0.019 mg/kg. Turning to `CCCc1nc(C(C)(C)O)c(C(=O)OCc2oc(=O)oc2C)n1Cc1ccc(-c2ccccc2C(=O)O)cc1`, the inhibition in vivo at 1 mg/kg in test [3] was 70%; in test [4], 70%; in [5], 72%. The molecule `CCCc1nc(C(C)(O)CC)c(C(=O)O)n1Cc1ccc(-c2ccccc2C(=O)O)cc1` (centres undefined) gave an ID50 in test [1] of 0.074 mg/kg. Besides, the IC50 in [2] is 51 nM.

In the case of `CCCc1nc(C(C)(C)O)c(C(=O)OCC)n1Cc1ccc(-c2ccccc2C(=O)O)cc1`, the inhibition in vivo at 10 mg/kg in test [9] was found to be 75%; in [10], 70%; in [11], 40%. The ID50 in test [1] worked out at 1.2 mg/kg. Further, the inhibition in vivo at 3 mg/kg in test [12] is 26%; in [13], 25%; in test [14], 28%. In test [2], this molecule came in with an IC50 of 600 nM. In test [1], `CCCc1nc(C(C)C)c(C(=O)O)n1Cc1ccc(-c2ccccc2C(=O)O)cc1` gave an ID50 of 0.14 mg/kg. Consider `CCCCc1nc(Cl)c(CO)n1Cc1ccc(-c2ccccc2C(=O)O)cc1`, for which the ID50 in [1] was 2.3 mg/kg. In test [2], `CCCc1nc(C(C)O)c(C(=O)O)n1Cc1ccc(-c2ccccc2-c2nnn[nH]2)cc1` (centres undefined) had an IC50 of 4.9 nM. Take `C=C(C)c1nc(CCC)n(Cc2ccc(-c3ccccc3C(=O)O)cc2)c1C(=O)O`: in test [1], the ID50 came out at 0.37 mg/kg. Also, the half-inhibitory concentration (IC50) in test [2] turned out to be 270 nM. `CCCc1nc(C(=O)O)c(C(=O)O)n1Cc1ccc(-c2ccccc2-c2nn[nH]n2)cc1` gave an ID50 in [1] of 0.031 mg/kg.

Turning to `CCCc1nc(C(C)C)c(C(=O)O)n1Cc1ccc(-c2ccccc2-c2nnn[nH]2)cc1`, the IC50 in [2] was 46 nM. For the molecule `CCCc1nc(C(C)(C)O)c(C(=O)O)n1Cc1ccc(-c2ccccc2C(=O)OCOC(=O)C(C)(C)C)cc1`, the results for the inhibition in vivo at 1 mg/kg in [3], in test [4] and in [5] were 35%, 40% and 20%, respectively. In the case of `CCc1nc(C(C)(C)O)c(C(=O)O)n1Cc1ccc(-c2ccccc2-c2nnn[nH]2)cc1`, the IC50 in [2] is 5.3 nM.

Consider `CCCc1ncc(C(=O)O)n1Cc1ccc(-c2ccccc2C(=O)O)cc1`, for which, in test [1], the ID50 is 0.22 mg/kg. This molecule had an IC50 in test [2] of 60 nM. As to `CCCc1nc(CC)c(C(=O)O)n1Cc1ccc(-c2ccccc2-c2nnn[nH]2)cc1`, the IC50 in test [2] was found to be 12 nM. Consider `CCCc1nc(C)c(C(=O)O)n1Cc1ccc(-c2ccccc2-c2nn[nH]n2)cc1`, for which, in [1], the ID50 was 0.028 mg/kg. The same molecule came in with an IC50 in test [2] of 11 nM. As to `CCCc1nc(CO)c(C(=O)O)n1Cc1ccc(-c2ccccc2C(=O)O)cc1`, the ID50 in test [1] turned out to be 0.069 mg/kg.

Broadly, the IC50 is the concentration that inhibits the measured activity by half. Usually inhibition in vivo stands for how much of the control response was suppressed.

Source of the values: ChEMBL document CHEMBL1129298, “Nonpeptide angiotensin II receptor antagonists: synthesis, biological activities, and structure-activity relationships of imidazole-5-carboxylic acids bearing alkyl, alkenyl, and hydroxyalkyl substituents at the 4-position and their related compounds” (J Med Chem, 1996).
